What was measured:
MDA-MB-231 [1] = assay: Antiproliferative activity against triple negative human MDA-MB-231 cells assessed as reduction in cell growth incubated for 48 hrs by MTT assay; type: functional, cell-based; settings: MDA-MB-231, 48 h
Summary of the method: (§1)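 MTT viability: MCF-7 and MDA-MB-231 seeded 1×10^4 cells/well, exposed to DMSO or 0.01-100 μM for 48 h; MTT (5 mg/mL in PBS) added 4 h, formazan dissolved in DMSO, OD 550 nm; quadruplicate wells; IC50 fitted for compounds giving >50% inhibition at 10 µM; at least three independent experiments.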

MCF7 [2] = assay: Antiproliferative activity against ER-positive human MCF7 cells assessed as reduction in cell growth incubated for 48 hrs by MTT assay; type: functional, cell-based; settings: MCF7, 48 h; summary of the method: as §1
MDA-MB-231 [3] = assay: Antiproliferative activity against triple negative human MDA-MB-231 cells assessed as reduction in cell growth at 10 uM incubated for 48 hrs by MTT assay relative to control; type: functional; settings: MDA-MB-231, 48 h; summary of the method: as §1
MCF7 [4] = assay: Antiproliferative activity against ER-positive human MCF7 cells assessed as reduction in cell viability at 10 uM incubated for 48 hrs by MTT assay relative to control; type: functional; settings: MCF7, 48 h; summary of the method: as §1
MCF-10A = assay: Antiproliferative activity against human MCF10A cells assessed as reduction in cell growth incubated for 72 hrs by MTT assay; type: functional, cell-based
Summary of the method: (§2)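 MTT viability after 72 h exposure at indicated concentrations; cells seeded at 1×10^3 cells/well (T47D, MDA-MB-468, MCF-10A, MCF-7/ADR) in 96-well plates; quadruplicate wells, independently repeated three times; IC50 as mean ± SE of at least three experiments.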

T47D = assay: Antiproliferative activity against ER-positive human T47D cells assessed as reduction in cell growth incubated for 72 hrs by MTT assay; type: functional, cell-based; summary of the method: as §2
MDA-MB-468 = assay: Antiproliferative activity against triple negative human MDA-MB-468 cells assessed as reduction in cell growth incubated for 72 hrs by MTT assay; type: functional, cell-based; settings: MDA-MB-468, 72 h; summary of the method: as §2
MDA-MB-231 [5] = assay: Antitumor activity against triple-negative human MDA-MB-231 cells xenografted in mouse assessed as reduction in tumor growth at 40 mg/kg, ip administered once daily for 7 days; type: functional; settings: MDA-MB-231, ip, 168 h, read-out: GI
Summary of the method: (§3)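 Female nude mice (6 weeks) given 2.5×10^6 MDA-MB-231 cells in PBS into third mammary fat pad, randomized into four groups; at 200 mm³ tumor volume dosed i.p. daily for 7 days in 50% DMSO/50% PEG vehicle; tumor volume (0.5×L×W²) and body weight measured daily; one-way ANOVA.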

[6] = Toxicity in mouse xenografted with triple negative human MDA-MB-231 cells assessed as body weight at 40 mg/kg, ip administered once daily for 7 days; type: organism-based; settings: in vivo, 168 h; summary of the method: as §3
MDA-MB-231 [7] = assay: Potency index, ratio of SMBA1 IC50 to compound IC50 for antiproliferative activity against triple negative human MDA-MB-231 cells assessed as reduction in cell growth incubated for 48 hrs by MTT assay; type: functional
MCF7 [8] = assay: Potency index, ratio of SMBA1 IC50 to compound IC50 for antiproliferative activity against ER-positive human MCF7 cells assessed as reduction in cell growth incubated for 48 hrs by MTT assay; type: functional
MDA-MB-231 [9] = assay: Antitumor activity against triple-negative human MDA-MB-231 cells xenografted in mouse assessed as reduction in tumor growth at 20 mg/kg, ip administered once daily for 7 days; type: functional; settings: MDA-MB-231, ip, 168 h, read-out: GI; summary of the method: as §3
[10] = Toxicity in mouse xenografted with triple negative human MDA-MB-231 cells assessed as body weight at 20 mg/kg, ip administered once daily for 7 days; type: organism-based; settings: in vivo, 168 h; summary of the method: as §3

| SMILES | IC50 (MDA-MB-231 [1]) [µM] | IC50 (MCF7 [2]) [µM] | inhibition at 10 µM (MDA-MB-231 [3]) [%] | inhibition at 10 µM (MCF7 [4]) [%] | other results |
| --- | --- | --- | --- | --- | --- |
| CC(=O)NCCOc1ccccc1C=C1c2ccccc2-c2ccc([N+](=O)[O-])cc21 | > 10 | > 10 | – | – | – |
| CC[C@H](N)COc1ccccc1C=C1c2ccccc2-c2ccc([N+](=O)[O-])cc21 | 5.08 | 4.66 | > 50 | > 50 | – |
| COc1ccccc1C=C1c2ccccc2-c2ccc([N+](=O)[O-])cc21 | > 10 | > 10 | – | – | – |
| CN1CCN(c2ncccc2C=C2c3ccccc3-c3ccc([N+](=O)[O-])cc32)CC1 | > 10 | > 10 | – | – | – |
| O=[N+]([O-])c1ccc2c(c1)C(=Cc1ccccc1O)c1ccccc1-2 | 5.6 | 8.3 | > 50 | > 50 | IC50 (MCF-10A): 7.58 µM; IC50 (T47D): 10.4 µM; IC50 (MDA-MB-468): 16.1 µM; inhibition in vivo at 40 mg/kg (MDA-MB-231 [5]): 51%; Activity [6]: Non-Toxic |
| O=[N+]([O-])c1ccc2c(c1)C(=Cc1ccccc1OCCN1CCCCC1)c1ccccc1-2 | 8.64 | > 10 | > 50 | – | – |
| Nc1ncccc1C=C1c2ccccc2-c2ccc([N+](=O)[O-])cc21 | > 10 | > 10 | – | – | – |
| CC(C)(C)OC(=O)NCCOc1ccccc1C=C1c2ccccc2-c2ccc([N+](=O)[O-])cc21 | > 10 | > 10 | – | – | – |
| O=[N+]([O-])c1ccc2c(c1)C(=Cc1ccccc1OCCN1CCNCC1)c1ccccc1-2 | 3.5 | 4.97 | > 50 | > 50 | – |
| Nc1ccccc1C=C1c2ccccc2-c2ccc([N+](=O)[O-])cc21 | > 10 | > 10 | – | – | – |
| O=[N+]([O-])c1ccc2c(c1)C(=Cc1ccccc1OC1CCNCC1)c1ccccc1-2 | 3.53 | 5.45 | > 50 | > 50 | – |
| O=[N+]([O-])c1ccc2c(c1)C(=Cc1ccccc1Br)c1ccccc1-2 | > 10 | > 10 | – | – | – |
| NCCOc1ccccc1C=C1c2ccccc2-c2ccc([N+](=O)[O-])cc21 | 3.22 | 3.81 | > 50 | > 50 | IC50 (MCF-10A): 4.37 µM; IC50 (T47D): 9.47 µM; IC50 (MDA-MB-468): 8.73 µM; Ratio IC50 (MDA-MB-231 [7]): 1.7 - 2.2; Ratio IC50 (MCF7 [8]): 1.7 - 2.2; inhibition in vivo at 20 mg/kg (MDA-MB-231 [9]): 57%; Activity [10]: Non-Toxic |
| NCCCOc1ccccc1C=C1c2ccccc2-c2ccc([N+](=O)[O-])cc21 | 5.34 | 5.13 | > 50 | > 50 | – |
| O=[N+]([O-])c1ccc2c(c1)C(=Cc1cccnc1O)c1ccccc1-2 | > 10 | – | – | – | – |
| NC[C@H](CCl)Oc1ccccc1C=C1c2ccccc2-c2ccc([N+](=O)[O-])cc21 | > 10 | > 10 | – | – | – |
| CS(=O)(=O)N1CCN(CCOc2ccccc2C=C2c3ccccc3-c3ccc([N+](=O)[O-])cc32)CC1 | > 10 | – | – | – | – |
| NCCOCCOc1ccccc1C=C1c2ccccc2-c2ccc([N+](=O)[O-])cc21 | 9.35 | 6.13 | > 50 | > 50 | – |

| SMILES | IC50 (MDA-MB-231 [1]) [µM] | IC50 (MCF7 [2]) [µM] | inhibition at 10 µM (MDA-MB-231 [3]) [%] | inhibition at 10 µM (MCF7 [4]) [%] | other results |
| --- | --- | --- | --- | --- | --- |
| NCCCCOc1ccccc1C=C1c2ccccc2-c2ccc([N+](=O)[O-])cc21 | 3.66 | 5.77 | > 50 | > 50 | – |
| NCCOc1ccccc1C=C1c2ccccc2-c2ccc(N)cc21 | 6.03 | 6.31 | > 50 | > 50 | – |
| CN(C)CCNc1ccccc1C=C1c2ccccc2-c2ccc([N+](=O)[O-])cc21 | > 10 | > 10 | – | – | – |
| CN(C)CCOc1ccccc1C=C1c2ccccc2-c2ccc([N+](=O)[O-])cc21 | > 10 | > 10 | – | – | – |
| COc1ncccc1C=C1c2ccccc2-c2ccc([N+](=O)[O-])cc21 | > 10 | > 10 | – | – | – |
| NCCOc1cccc(C=C2c3ccccc3-c3ccc([N+](=O)[O-])cc32)c1 | 4.87 | 3.77 | > 50 | > 50 | – |
| O=[N+]([O-])c1ccc2c(c1)C(=Cc1ccccc1OCCN1CCOCC1)c1ccccc1-2 | > 10 | – | – | – | – |
| NCCOc1ccc(C=C2c3ccccc3-c3ccc([N+](=O)[O-])cc32)cc1 | 6.4 | 8.47 | > 50 | > 50 | – |
| O=[N+]([O-])c1ccc2c(c1)C(=Cc1ccccc1OCCF)c1ccccc1-2 | > 10 | > 10 | – | – | – |
| O=[N+]([O-])c1ccc2c(c1)C(=Cc1ccccc1OCCO)c1ccccc1-2 | > 10 | – | – | – | – |
| Nc1ccc2c(c1)C(=Cc1ccccc1O)c1ccccc1-2 | > 10 | > 10 | – | – | – |
| CC(C)[C@H](N)COc1ccccc1C=C1c2ccccc2-c2ccc([N+](=O)[O-])cc21 | 5.04 | 4.5 | > 50 | > 50 | – |
| O=[N+]([O-])c1ccc2c(c1)C(=Cc1cccnc1N1CCNCC1)c1ccccc1-2 | 4.27 | 5 | > 50 | > 50 | – |
| CN1CCN(CCOc2ccccc2C=C2c3ccccc3-c3ccc([N+](=O)[O-])cc32)CC1 | > 10 | 9.58 | – | > 50 | – |
| O=[N+]([O-])c1ccc2c(c1)C(=Cc1ccccc1OCCN1CCN(S(=O)(=O)C3CC3)CC1)c1ccccc1-2 | > 10 | – | – | – | – |
| CNCCOc1ccccc1C=C1c2ccccc2-c2ccc([N+](=O)[O-])cc21 | 5.48 | 4.26 | > 50 | > 50 | – |
| CC(=O)N1CCN(CCOc2ccccc2C=C2c3ccccc3-c3ccc([N+](=O)[O-])cc32)CC1 | > 10 | > 10 | – | – | – |

From ChEMBL document CHEMBL4364270, “Structure-activity relationship studies on Bax activator SMBA1 for the treatment of ER-positive and triple-negative breast cancer” (Eur J Med Chem, 2019)
